Assay outcomes as filed in PubChem BioAssay.
In the library only some 3.6% were active in any assay of this set; here they are far more common.
IMP-1 inhibitor = IMP-1 metallo-beta-lactamase inhibitors, primary screen, biochemical, epi-absorbance readout, Pseudomonas aeruginosa enzyme; purified IMP-1, nitrocefin hydrolysis, epi-absorbance fluorescence; metallo-beta-lactamase IMP-1 (Pseudomonas aeruginosa); inhibition, % at 5.6 µM; 0.45% of 290,000 active;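 active = inhibition above the mean plus 3 SD of all compounds in the same screening run, cut at about 4.5% in these data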;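 note: 0% = IMP-1 with DMSO and 100% = DMSO wells lacking enzyme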
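Assay system: purified recombinant IMP-1 beta-lactamase. Input: IMP-1 0.2 nM before substrate addition. Buffer or medium: Zinc- and detergent-supplemented HEPES buffer, pH 7.1. Schedule: 25 °C, 15 min preincubation, 25 min reaction. Signal: Epi-absorbance fluorescence, 480 nm excitation, 530 nm emission. Evaluation: percent inhibition from optical density relative to buffer-blank wells.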
PAFAH2 inh = PAFAH2 enzyme inhibitors, primary screen, biochemical, fluorescence polarization, human. Platelet-activating factor acetylhydrolase 2, cytoplasmic (Homo sapiens), Q99487. recombinant PAFAH2, FP-rhodamine activity probe. inhibition, % at 3.39 µM. 0.99% of 340,000 active. AID 492956, 2010;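 active = inhibition above the mean over all tested compounds plus 3 SD, cut at about 30% in these data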;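 note: inhibitors block probe labeling of enzyme so polarization drops; 0% = enzyme with DMSO and 100% = wells lacking PAFAH2 protein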
PAFAH1B3 inh = PAFAH1B3 enzyme inhibitors, primary screen, biochemical, fluorescence polarization, human | Platelet-activating factor acetylhydrolase IB subunit alpha1 (Homo sapiens), Q15102 | recombinant PAFAH1B3, FP-rhodamine probe | inhibition, % at 3.39 µM | 0.28% of 340,000 active;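 active = inhibition above the screen-wide average of all tested compounds plus 3 SD, cut at about 25% in these data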;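 note: 0% = enzyme with DMSO only and 100% = wells lacking PAFAH1B3 protein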
Target sequence (Q15102 whole entry, looked up): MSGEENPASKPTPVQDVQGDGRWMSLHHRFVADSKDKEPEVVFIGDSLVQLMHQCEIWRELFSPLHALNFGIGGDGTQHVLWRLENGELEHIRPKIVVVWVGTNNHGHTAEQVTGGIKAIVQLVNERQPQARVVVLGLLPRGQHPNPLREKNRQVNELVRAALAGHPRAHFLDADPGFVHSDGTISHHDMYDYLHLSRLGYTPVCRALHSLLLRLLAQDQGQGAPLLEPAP
PAFAH1B2 inh = PAFAH1B2 enzyme inhibitors, primary screen, biochemical, fluorescence polarization, human; recombinant PAFAH1B2, FP-rhodamine activity probe; AID 492953, 2010; Platelet-activating factor acetylhydrolase IB subunit alpha2 (Homo sapiens), P68402; 1.2% of 340,000 active; inhibition, % at 3.39 µM;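 active = inhibition above the mean of all tested compounds plus 3 SD, cut at about 24% in these data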;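 note: 0% = enzyme with DMSO and 100% = wells lacking PAFAH1B2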
Target sequence (P68402 whole entry, looked up): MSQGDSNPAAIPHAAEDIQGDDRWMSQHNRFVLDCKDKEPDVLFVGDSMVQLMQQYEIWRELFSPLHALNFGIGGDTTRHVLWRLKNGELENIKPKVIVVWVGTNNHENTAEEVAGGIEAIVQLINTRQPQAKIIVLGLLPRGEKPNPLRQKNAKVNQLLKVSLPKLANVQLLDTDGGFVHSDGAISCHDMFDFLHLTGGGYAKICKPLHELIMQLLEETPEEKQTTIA
pPAFAH inh = pPAFAH enzyme inhibitors, primary screen, biochemical, fluorescence polarization, human; Platelet-activating factor acetylhydrolase (Homo sapiens), Q13093; recombinant pPAFAH, FP-rhodamine probe fluorescence polarization; inhibition, % at 3.39 µM; 1.5% of 330,000 active; AID 463082, 2010;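 active = inhibition above the mean inhibition across the screen plus 3 SD, cut at about 25% in these data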;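 note: inhibitors block binding of the rhodamine activity-based probe so polarization drops; 0% = enzyme with DMSO and 100% = wells lacking pPAFAH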
VIM-2 inhibitor = VIM-2 metallo-beta-lactamase inhibitors, primary screen, biochemical, epi-absorbance readout, Pseudomonas aeruginosa enzyme; purified VIM-2, nitrocefin hydrolysis, epi-absorbance fluorescence; inhibition, % at 5.6 µM; 0.89% of 290,000 active; AID 1527, 2009;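 active = inhibition above the mean of all tested compounds plus 3 SD, cutoff set per screening run, cut at about 7.5% in these data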;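 note: red hydrolysis product quenches plate fluorescence so inhibitors raise well fluorescence; 0% = enzyme with DMSO and 100% = DMSO without enzyme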
Numbers without * were called inactive; x = no result given.

SMILES	IMP-1 inhibitor	PAFAH2 inh	PAFAH1B3 inh	PAFAH1B2 inh	pPAFAH inh	VIM-2 inhibitor
O=c1[nH]c(CCl)nc2cc(-c3ccc(F)cc3)sc12	-4	0	3	29*	12	-1
O=C(CC1SC(=O)N(c2ccccc2)C1=O)Nc1cccc2ccccc12 (configuration not stated)	4.8*	2	2	-1	25*	0
CCCCC1(C(=O)OC)NC(c2ccc(O)cc2)C2C(=O)N(c3ccccc3)C(=O)C21 (configuration not stated)	-3	-2	0	2	6	-1
COc1ccc(C2=CC3=C(Br)C(=O)C(C)(OC(=O)c4ccc(Cl)nc4)C(=O)C3=CO2)cc1 (configuration not stated)	x	x	x	x	28*	x
O=C(OCCOc1cccc(Cl)c1)c1cc(S(=O)(=O)N2CCOCC2)ccc1F	x	5	10	2	31*	x
CC(C)CCNC(=O)c1cnn2c(C(F)(F)F)cc(-c3ccco3)nc12	-5	5	2	2	12	7
CC1CCc2c(sc(NS(=O)(=O)c3ccccc3)c2C(=O)OC(C)C)C1 (configuration not stated)	-4	6	-2	3	25*	-3
C#CCn1cc(/C=N/Nc2nc3ccccc3[nH]2)c2ccccc21	-5	23	24	16	29*	-4
O=S(=O)(O)c1cc(OS(=O)(=O)c2ccccc2)cc2ccccc12	1	3	7	30*	-3	2
CC(=O)c1cccc(NC(=O)CSc2ncc(C(=O)Nc3ccccc3)c(=O)n2C)c1	x	4	7	3	31*	x
O=C(O)CC/C(=C\c1ccccc1[N+](=O)[O-])c1nc2ccccc2s1	-2	1	2	3	0	8.8*
CCCCn1c(N)c(N(CC(C)C)C(=O)C2CCN(S(=O)(=O)c3ccc(C)cc3)CC2)c(=O)[nH]c1=O	x	1	-2	3	1	x
CC(C)c1ccc(NS(=O)(=O)c2ccc3[nH]cc(C(=O)N4CCC(C(N)=O)CC4)c(=O)c3c2)cc1	3	1	6	2	70*	0
O=C(O)[C@H](Cc1ccccc1)NC(=O)C(c1ccccc1)(c1ccccc1)c1ccccc1	-3	5	5	2	3	-1
Cc1ccc(OCCNC(=O)CCc2nc3sc4c(c3c(=O)[nH]2)CCCC4)cc1	-3	0	6	27*	18	-1
Cc1ccc2c(c1)N(C(=O)CCC(=O)NC1CCN(Cc3ccccc3)CC1)CC(C)O2 (configuration not stated)	3	-8	5	4	1	-3
O=C(CCc1ccccc1)NNC(=O)Cc1ccc(Cl)cc1	-3	13	9	25*	9	-4
O=C(N/N=C/C(Br)=C/c1ccccc1)c1ccc([N+](=O)[O-])cc1	42*	-6	-1	-3	5	0
N/C(=N\OC(=O)c1cccs1)c1ccc(Cl)cc1	-4	x	x	x	9	-3
Cn1c(=O)c2c([nH]c(=S)n2Cc2ccc(Cl)cc2)n(C)c1=O	-3	6	14	7	7	-4
COc1ccc(CCn2c(-c3ccc(C(C)(C)C)cc3)n[nH]c2=S)cc1OC	-2	11	5	25*	1	-1
CC1(OC(=O)C2CCCC2)C(=O)C=C2C=C(c3ccsc3)N(Cc3ccco3)C=C2C1=O (configuration not stated)	x	-2	-4	-1	31*	x
NS(=O)(=O)c1ccc(NC(=O)COC(=O)CCc2ccccc2)cc1	-3	-3	7	4	-3	-2
Cc1cc(C(=O)CN2C(=O)NC3(CCCc4sccc43)C2=O)c(C)n1-c1ccccc1 (configuration not stated)	-2	-1	-1	7	20	-4
CCOc1cc(CNc2ncc(-c3ccc(OC)cc3)n2C)ccc1O	4.8*	4	5	1	-2	0
COc1cc(C(c2c(C)[nH][nH]c2=O)c2c(C)[nH][nH]c2=O)ccc1OCc1ccc([N+](=O)[O-])cc1	-5	1	8	26*	11	-3
Cc1ccc(SCC(=O)NCCC2=CCCCC2)cc1	-8	-2	1	50*	5	-3
CCc1sc(C(=O)N2CCN(c3ccc(F)cc3)CC2)cc1C	-2	0	5	3	8	0
CC(=O)C[C@H](O)CC(=O)[C@@H]1OC(=O)CCCCCCCCc2ccccc21	x	1	0	18	0	x
S=C(Nc1ccc(Cl)c(Cl)c1)NC1CCCCC1	-1	-15	1	1	0	0
